The EC50 is the concentration at which the effect is half-maximal. By EC90 is commonly meant the point of the concentration-response curve where the effect stands at 90%. Broadly, the CC50 is the concentration giving 50% cytotoxicity.

Among the data in ChEMBL document CHEMBL3792308, “Synthesis and Evaluation of 2,6-Modified Purine 2'-C-Methyl Ribonucleosides as Inhibitors of HCV Replication” (ACS Med Chem Lett, 2016) are EC50, EC90 and CC50 values, retold here.

A value given as a limit tells only on which side of the number the result lay.

The test system of one data set is Hepatitis C virus. As to the kind of experiment: Antiviral activity against HCV infected in HuH7 Clone B cells assessed as inhibition of viral replication after 5 days by RT-PCR method. Format: functional, organism-based, Hepacivirus hominis. The note with it: 120 h. The essentials: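 Huh7 cells carrying a subgenomic HCV replicon; HCV RNA extracted and amplified to measure replication inhibition. Tested up to 10 μM, and EC50 and EC90 are reported.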

Data set [1] in a line: Cytotoxicity against human PBMC after 6 days by trypan blue exclusion assay. Format: cell-based. The note with it: PBMC (peripheral blood mononuclear cells).
Data set [2] can be described thus: Cytotoxicity against human HuH7 cells infected with HCV assessed as reduction in cellular rRNA level after 96 hrs by qRT-PCR analysis. Format: cell-based, Huh-7. The essentials:
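Huh7 toxicity was read in the same wells as the replicon assay, by extracting and amplifying cellular rRNA alongside HCV RNA.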
On the technique in general: In qPCR the cycle at which signal appears reflects the starting amount.

The nature of data set [3]: Cytotoxicity against African green monkey Vero cells after 3 days by hemocytometry. As to conditions: chlorocebus sabaeus. Format: cell-based.
The nature of data set [4]: Cytotoxicity against human CEM cells after 6 days by trypan blue exclusion assay. The format is cell-based. The note with it: CEM (CCRF-CEM) cells.

On to `CCOC(=O)[C@H](C)NP(=O)(OC[C@H]1O[C@@H](n2cnc3c(NOC)nc(N)nc32)[C@](C)(O)[C@@H]1O)Oc1ccccc1` (stereo not given in full), for which the EC50 with Hepatitis C virus was 0.3 µM. In addition, the EC90 in the data set on Hepatitis C virus is 1 µM. In addition, the CC50 at 144 h in data set [1] was more than 100 µM; in data set [4], 32 µM. In data set [2], the CC50 at 96 h was more than 10 µM. In data set [3], the CC50 at 72 h was more than 100 µM.

`COc1nc(N)nc2c1ncn2[C@@H]1O[C@H](COP(=O)(N[C@@H](C)C(=O)OCC(C)(C)C)Oc2cccc3ccccc23)[C@@H](O)[C@@]1(C)O` (stereo not given in full) [BMS-986094]: the EC50 in the data set on Hepatitis C virus was 0.02 µM. In addition, the EC90 in the data set with Hepatitis C virus worked out at 0.04 µM. Also, the CC50 at 144 h came out at 4.5 µM in data set [1] and 8 µM in data set [4]. Also, the CC50 at 96 h in data set [2] stood at 0.8 µM. The CC50 at 72 h in data set [3] was found to be 14 µM.

For the compound `CCOP(=O)(OCC)c1nc(N)nc2c1ncn2[C@@H]1O[C@H](CO)[C@@H](O)[C@@]1(C)O`, the EC50 with Hepatitis C virus was more than 10 µM. Further, the EC90 in the data set with Hepatitis C virus was more than 10 µM. Also, the CC50 at 144 h in data set [1] and in data set [4] was more than 100 µM in each case. Moreover, the CC50 at 96 h in data set [2] is more than 10 µM. Also, the CC50 at 72 h in data set [3] was more than 100 µM.

Take `CCOC(=O)[C@H](C)NP(=O)(OC[C@H]1O[C@@H](n2cnc3c(P(=O)(OCC)OCC)nc(N)nc32)[C@](C)(O)[C@@H]1O)Oc1ccccc1` (stereo not given in full): the EC50 with Hepatitis C virus is more than 10 µM. The EC90 in the data set with Hepatitis C virus is more than 10 µM. Besides, the CC50 at 144 h in data set [1] and in data set [4] was more than 100 µM each time. For the same compound, the CC50 at 96 h in data set [2] was more than 10 µM. The CC50 at 72 h in data set [3] was more than 100 µM.

Turning to `CONc1nc(N)nc2c1ncn2[C@@H]1O[C@H](CO)[C@@H](O)[C@@]1(C)O`, the EC50 with Hepatitis C virus was more than 10 µM. Also, the EC90 in the data set on Hepatitis C virus was more than 10 µM. Further, the CC50 at 144 h in data set [1] and in data set [4] was more than 100 µM each time. Moreover, the CC50 at 96 h in data set [2] is more than 10 µM. The compound further had a CC50 at 72 h in data set [3] of more than 100 µM.

As for `C=C(OCC)c1nc(N)nc2c1ncn2[C@@H]1O[C@H](COP(=O)(N[C@@H](C)C(=O)OCC)Oc2ccccc2)[C@@H](O)[C@@]1(C)O` (stereo not given in full), in the data set on Hepatitis C virus, the EC50 was more than 10 µM and the EC90 is more than 10 µM. Also, the CC50 at 144 h in data set [1] was more than 100 µM. For the same compound, the half-maximal cytotoxic concentration (CC50) at 96 h in data set [2] is more than 10 µM. In data set [3], the CC50 at 72 h was more than 100 µM. The same compound gave a CC50 at 144 h in data set [4] of more than 100 µM.

With `C[C@@]1(O)[C@H](O)[C@@H](CO)O[C@H]1n1cnc2c(N=[N+]=[N-])nc(N)nc21`, in the data set with Hepatitis C virus, the 50% effective concentration (EC50) is more than 10 µM and the EC90 is more than 10 µM. The same compound came in with a CC50 at 144 h in data set [1] of more than 100 µM. In addition, the CC50 at 96 h in data set [2] is more than 10 µM. This compound showed a CC50 at 72 h in data set [3] of more than 100 µM. In data set [4], this compound returned a CC50 at 144 h of more than 100 µM.

For the compound `CCOC(=O)[C@H](C)NP(=O)(OC[C@H]1O[C@@H](n2cnc3c(OC)nc(OC)nc32)[C@](C)(O)[C@@H]1O)Oc1ccccc1` (stereo not given in full), in the data set on Hepatitis C virus, the EC50 was more than 10 µM and the EC90 was more than 10 µM. In data set [1], this compound returned a CC50 at 144 h of more than 100 µM. Besides, the 50% cytotoxic concentration (CC50) at 96 h in data set [2] was more than 10 µM. In data set [3], this compound showed a cytotoxic concentration (CC50) at 72 h of more than 100 µM. Besides, in data set [4], the CC50 at 144 h was more than 100 µM.

For `COc1nc(O)nc2c1ncn2[C@@H]1O[C@H](CO)[C@@H](O)[C@@]1(C)O`, in the data set with Hepatitis C virus, the EC50 is more than 10 µM and the EC90 was more than 10 µM. The CC50 at 144 h in data set [1] is more than 100 µM. In addition, in data set [2], the CC50 at 96 h was more than 10 µM. In addition, in data set [3], the CC50 at 72 h is more than 100 µM. In addition, the CC50 at 144 h in data set [4] is more than 100 µM.

With `C[C@@]1(O)[C@H](O)[C@@H](CO)O[C@H]1n1cnc2c(NO)nc(N)nc21`, in the data set with Hepatitis C virus, the EC50 amounted to 0.3 µM and the EC90 was 5.5 µM. Also, the CC50 at 144 h in data set [1] was more than 100 µM. In addition, the CC50 at 96 h in data set [2] is more than 10 µM. The CC50 at 72 h in data set [3] is more than 100 µM. The CC50 at 144 h in data set [4] is more than 100 µM.

Consider `CC(C)(CO)C(=O)SCCOP(=O)(NCc1ccccc1)OC[C@H]1O[C@@H](n2cnc3c(=O)[nH]c(N)nc32)[C@](C)(O)[C@@H]1O` (stereo not given in full), for which the EC50 in the data set on Hepatitis C virus amounted to 0.3 µM. In addition, the EC90 in the data set with Hepatitis C virus amounted to 0.9 µM. Also, the CC50 at 144 h in data set [1] and in data set [4] was more than 100 µM each time. Also, the CC50 at 96 h in data set [2] is more than 100 µM. Moreover, the CC50 at 72 h in data set [3] was more than 100 µM.

With `CCOC(=O)[C@H](C)NP(=O)(OC[C@H]1O[C@@H](n2cnc3c(N)nc(Cl)nc32)[C@](C)(O)[C@@H]1O)Oc1ccccc1` (stereo not given in full), the EC50 in the data set with Hepatitis C virus stood at 1.7 µM. Moreover, the EC90 with Hepatitis C virus was 5.3 µM. Moreover, the CC50 at 144 h in data set [1] and in data set [4] was more than 100 µM throughout. Further, in data set [2], the CC50 at 96 h was more than 10 µM. In addition, the CC50 at 72 h in data set [3] is more than 100 µM.

Take `CCOC(=O)[C@H](C)NP(=O)(OC[C@H]1O[C@@H](n2cnc3c(OC)nc(O)nc32)[C@](C)(O)[C@@H]1O)Oc1ccccc1` (stereo not given in full): in the data set on Hepatitis C virus, the EC50 is more than 10 µM and the EC90 was more than 10 µM. In data set [1], this compound came in with a CC50 at 144 h of more than 100 µM. Also, the CC50 at 96 h in data set [2] was more than 10 µM. The CC50 at 72 h in data set [3] is more than 100 µM. This compound also had a CC50 at 144 h in data set [4] of more than 100 µM.

`COc1nc(OC)c2ncn([C@@H]3O[C@H](CO)[C@@H](O)[C@@]3(C)O)c2n1`: in the data set on Hepatitis C virus, the EC50 was more than 10 µM and the EC90 was more than 10 µM. Besides, in data set [1], the CC50 at 144 h was more than 100 µM. Moreover, the CC50 at 96 h in data set [2] is more than 10 µM. In addition, in data set [3], the CC50 at 72 h is more than 100 µM. This compound also showed a CC50 at 144 h in data set [4] of more than 100 µM.

Regarding `CCOC(=O)[C@H](C)NP(=O)(OC[C@H]1O[C@@H](n2cnc3c(OC)nc(ONC(=O)OCc4ccccc4)nc32)[C@](C)(O)[C@@H]1O)Oc1ccccc1` (stereo not given in full), in the data set with Hepatitis C virus, the EC50 was found to be 4.1 µM and the EC90 came out at 9.2 µM. The compound also came in with a half-maximal cytotoxic concentration (CC50) at 144 h in data set [1] of more than 100 µM. Further, the CC50 at 96 h in data set [2] was more than 33 µM. This compound came in with a CC50 at 72 h in data set [3] of more than 100 µM. For the same compound, it took 24 µM to reach half-maximal cytotoxicity in data set [4] (CC50 at 144 h).

Take `COc1nc(Cl)nc2c1ncn2[C@@H]1O[C@H](CO)[C@@H](O)[C@@]1(C)O`: in the data set with Hepatitis C virus, the EC50 was more than 10 µM and the EC90 is more than 10 µM. In data set [1], the CC50 at 144 h is more than 100 µM. Also, the CC50 at 96 h in data set [2] is more than 10 µM. Further, the CC50 at 72 h in data set [3] is more than 100 µM. Moreover, the CC50 at 144 h in data set [4] was more than 100 µM.

On to `COc1nc(ONC(=O)OCc2ccccc2)nc2c1ncn2[C@@H]1O[C@H](CO)[C@@H](O)[C@@]1(C)O`, for which, in the data set with Hepatitis C virus, the EC50 was more than 10 µM and the EC90 is more than 10 µM. The same compound came in with a CC50 at 144 h in data set [1] of more than 100 µM. For the same compound, the CC50 at 96 h in data set [2] was more than 10 µM. This compound displayed a CC50 at 72 h in data set [3] of more than 100 µM. The CC50 at 144 h in data set [4] was more than 100 µM.

As to `CCOC(=O)[C@H](C)NP(=O)(OC[C@H]1O[C@@H](n2cnc3c(N)nc(O)nc32)[C@](C)(O)[C@@H]1O)Oc1ccccc1` (stereo not given in full), in the data set with Hepatitis C virus, the EC50 was more than 10 µM and the EC90 is more than 10 µM. Besides, the CC50 at 144 h in data set [1] is more than 100 µM. Besides, in data set [2], the CC50 at 96 h was more than 10 µM. This compound gave a CC50 at 72 h in data set [3] of more than 100 µM. Also, in data set [4], the CC50 at 144 h is more than 100 µM.

In the case of `CCOC(=O)[C@H](C)NP(=O)(OC[C@H]1O[C@@H](n2cnc3c(OC)nc(Cl)nc32)[C@](C)(O)[C@@H]1O)Oc1ccccc1` (stereo not given in full), in the data set on Hepatitis C virus, the EC50 turned out to be 6.3 µM and the EC90 turned out to be 9.9 µM. Further, the CC50 at 144 h in data set [1] was more than 100 µM. Also, the CC50 at 96 h in data set [2] was more than 10 µM. This compound also displayed a CC50 at 72 h in data set [3] of more than 100 µM. In addition, in data set [4], the CC50 at 144 h was more than 100 µM.

In the case of `COc1nc(N)c2ncn([C@@H]3O[C@H](CO)[C@@H](O)[C@@]3(C)O)c2n1`, in the data set with Hepatitis C virus, the EC50 was more than 10 µM and the EC90 is more than 10 µM. This compound also returned a CC50 at 144 h in data set [1] of more than 100 µM. In addition, the CC50 at 96 h in data set [2] is more than 10 µM. The same compound returned a CC50 at 72 h in data set [3] of more than 100 µM. In data set [4], the CC50 at 144 h was more than 100 µM.
